Reference: publication PMC3086726 (Nuclear medicine and biology, 2010)
Where two headings read alike, the source gives them in different places.

Key:
[1] = Stability of 99mTc-cyclized analogues to cysteine challenge; type: physicochemical; conditions: pH 7.4, 37 °C
[2] = In vitro stability of 99mTc-cyclized analogues in PBS; type: physicochemical; conditions: pH 7.4, 37 °C
Outline: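 Test peptides were labelled with 99mTc by exchange from 99mTc-glucoheptonate (pH 7.9–8.1, 60 °C, 30 min), purified by radio-RP-HPLC, mixed with gentisic acid and evaporated. They were diluted in PBS or 1 mM cysteine, adjusted to pH 7.4 and incubated at 37 °C. Aliquots at 1, 2, 4 and 24 h were analysed by RP-HPLC for % intact. Replicate measurements used radio-TLC on C18 (10% ammonium acetate; 1:1 TFA-water/acetonitrile).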

[3] = type: in vitro ADME; conditions: mouse, serum, pH 7.4
[4] = parameters: species or system CF-1 mice; conditions: mouse

^99mTc-Ac-Cys^1,Tyr^3-octreotate [99mTc-2]
percent intact 99mTc-analogue post purification ([1]; 10 mM Cys, 1 h): 99.4 ± 0.3% | percent intact 99mTc-analogue post purification ([1]; 10 mM Cys, 2 h): 99.1 ± 0.5% | percent intact 99mTc-analogue post purification ([1]; 10 mM Cys, 4 h): 99.3 ± 0.1% | percent intact 99mTc-analogue post purification ([1]; 10 mM Cys, 24 h): 93.3 ± 0.7% | percent intact 99mTc-analogue post purification ([2]; 1 h): 98.3 ± 0.5% | percent intact 99mTc-analogue post purification ([2]; 2 h): 98.0 ± 0.2% | percent intact 99mTc-analogue post purification ([2]; 4 h): 97.8 ± 0.9% | percent intact 99mTc-analogue post purification ([2]; 24 h): 94.1 ± 1.4% | percent intact 99mTc-analogue post purification ([3]; 1 h): 96.7 ± 0.8% | percent intact 99mTc-analogue post purification ([3]; 2 h): 97.1 ± 0.7% | percent intact 99mTc-analogue post purification ([3]; 4 h): 97.0 ± 0.2% | percent intact 99mTc-analogue post purification ([3]; 24 h): 94.7 ± 2.4% | In vivo biodistribution, Adrenals ([4]; 150 ug, 1 h): 0.63 ± 0.19 %ID/g | In vivo biodistribution, Blood ([4]; 150 ug, 1 h): 1.38 ± 0.15 %ID/g | In vivo biodistribution, Kidney ([4]; 150 ug, 1 h): 2.97 ± 0.19 %ID/g | In vivo biodistribution, Lg. Int ([4]; 150 ug, 1 h): 0.56 ± 0.04 %ID/g | In vivo biodistribution, Liver ([4]; 150 ug, 1 h): 1.78 ± 0.59 %ID/g | In vivo biodistribution, Muscle ([4]; 150 ug, 1 h): 0.43 ± 0.05 %ID/g | In vivo biodistribution, Pancreas ([4]; 150 ug, 1 h): 0.54 ± 0.10 %ID/g | In vivo biodistribution, Sm. lnt ([4]; 150 ug, 1 h): 24.29 ± 3.21 %ID/g | In vivo biodistribution, Spleen ([4]; 150 ug, 1 h): 0.47 ± 0.07 %ID/g | In vivo biodistribution, Stomach ([4]; 150 ug, 1 h): 5.69 ± 0.45 %ID/g | In vivo biodistribution, Adrenals ([4]; 1 h): 0.36 ± 0.04 %ID/g | In vivo biodistribution, Blood ([4]; 1 h): 0.95 ± 0.12 %ID/g | In vivo biodistribution, Kidney ([4]; 1 h): 2.61 ± 0.64 %ID/g | In vivo biodistribution, Lg. Int ([4]; 1 h): 0.53 ± 0.08 %ID/g | In vivo biodistribution, Liver ([4]; 1 h): 1.60 ± 0.17 %ID/g | In vivo biodistribution, Muscle ([4]; 1 h): 0.26 ± 0.02 %ID/g | In vivo biodistribution, Pancreas ([4]; 1 h): 0.46 ± 0.15 %ID/g | In vivo biodistribution, Sm. lnt ([4]; 1 h): 20.28 ± 3.58 %ID/g | In vivo biodistribution, Spleen ([4]; 1 h): 0.38 ± 0.09 %ID/g | In vivo biodistribution, Stomach ([4]; 1 h): 2.95 ± 1.42 %ID/g | In vivo biodistribution, Adrenals ([4]; 4 h): 0.22 ± 0.07 %ID/g | In vivo biodistribution, Blood ([4]; 4 h): 0.34 ± 0.04 %ID/g | In vivo biodistribution, Kidney ([4]; 4 h): 1.43 ± 0.34 %ID/g | In vivo biodistribution, Lg. Int ([4]; 4 h): 28.18 ± 4.57 %ID/g | In vivo biodistribution, Liver ([4]; 4 h): 0.47 ± 0.15 %ID/g | In vivo biodistribution, Muscle ([4]; 4 h): 0.08 ± 0.04 %ID/g | In vivo biodistribution, Pancreas ([4]; 4 h): 0.15 ± 0.03 %ID/g | In vivo biodistribution, Sm. lnt ([4]; 4 h): 1.94 ± 0.50 %ID/g | In vivo biodistribution, Spleen ([4]; 4 h): 0.12 ± 0.01 %ID/g | In vivo biodistribution, Stomach ([4]; 4 h): 3.88 ± 0.54 %ID/g | In vivo biodistribution, Adrenals ([4]; 24 h): 0.03 ± 0.01 %ID/g | In vivo biodistribution, Blood ([4]; 24 h): 0.06 ± 0.01 %ID/g | In vivo biodistribution, Kidney ([4]; 24 h): 0.48 ± 0.10 %ID/g | In vivo biodistribution, Lg. Int ([4]; 24 h): 1.18 ±0.66 %ID/g | In vivo biodistribution, Liver ([4]; 24 h): 0.11 ± 0.01 %ID/g | In vivo biodistribution, Muscle ([4]; 24 h): 0.01 ± 0.01 %ID/g | In vivo biodistribution, Pancreas ([4]; 24 h): 0.02 ± 0.01 %ID/g | In vivo biodistribution, Sm. lnt ([4]; 24 h): 0.22 ± 0.04 %ID/g | In vivo biodistribution, Spleen ([4]; 24 h): 0.04 ± 0.01 %ID/g | In vivo biodistribution, Stomach ([4]; 24 h): 0.61 ± 0.15 %ID/g

^99mTc-Ac-Tyr^3-octreotate [99mTc-1]
percent intact 99mTc-analogue post purification ([1]; 1 mM Cys, 1 h): 97.1 ± 3.3% | percent intact 99mTc-analogue post purification ([1]; 1 mM Cys, 2 h): 95.1 ± 2.7% | percent intact 99mTc-analogue post purification ([1]; 1 mM Cys, 4 h): 87.2 ± 1.0% | percent intact 99mTc-analogue post purification ([1]; 1 mM Cys, 24 h): 81.7 ± 1.8% | percent intact 99mTc-analogue post purification ([1]; 10 mM Cys, 1 h): 60.1 ± 5.1% | percent intact 99mTc-analogue post purification ([1]; 10 mM Cys, 2 h): 55.8 ± 6.9% | percent intact 99mTc-analogue post purification ([1]; 10 mM Cys, 4 h): 38.9 ± 3.7% | percent intact 99mTc-analogue post purification ([1]; 10 mM Cys, 24 h): 22.9 ± 4.5% | percent intact 99mTc-analogue post purification ([2]; 1 h): 90.2 ± 2.4% | percent intact 99mTc-analogue post purification ([2]; 2 h): 83.4 ± 5.2% | percent intact 99mTc-analogue post purification ([2]; 4 h): 76.3 ± 3.4% | percent intact 99mTc-analogue post purification ([2]; 24 h): 52.0 ± 5.6% | percent intact 99mTc-analogue post purification ([3]; 1 h): 91.4 ± 1.8% | percent intact 99mTc-analogue post purification ([3]; 2 h): 81.7 ± 4.1% | percent intact 99mTc-analogue post purification ([3]; 4 h): 81.4 ± 4.7% | percent intact 99mTc-analogue post purification ([3]; 24 h): 51.2 ± 4.4% | In vivo biodistribution, Adrenals ([4]; 150 ug, 1 h): 2.18 ± 0.69 %ID/g | In vivo biodistribution, Blood ([4]; 150 ug, 1 h): 4.31 ± 0.44 %ID/g | In vivo biodistribution, Kidney ([4]; 150 ug, 1 h): 8.00 ± 1.74 %ID/g | In vivo biodistribution, Lg. Int ([4]; 150 ug, 1 h): 1.70 ± 0.18 %ID/g | In vivo biodistribution, Liver ([4]; 150 ug, 1 h): 6.47 ± 1.64 %ID/g | In vivo biodistribution, Muscle ([4]; 150 ug, 1 h): 0.68 ± 0.06 %ID/g | In vivo biodistribution, Pancreas ([4]; 150 ug, 1 h): 2.08 ± 0.31 %ID/g | In vivo biodistribution, Sm. lnt ([4]; 150 ug, 1 h): 10.91 ± 2.12 %ID/g | In vivo biodistribution, Spleen ([4]; 150 ug, 1 h): 1.74 ± 0.24 %ID/g | In vivo biodistribution, Stomach ([4]; 150 ug, 1 h): 14.18 ± 4.97 %ID/g | In vivo biodistribution, Adrenals ([4]; 1 h): 1.53 ± 0.30 %ID/g | In vivo biodistribution, Blood ([4]; 1 h): 3.81 ± 0.10 %ID/g | In vivo biodistribution, Kidney ([4]; 1 h): 12.05 ± 2.14 %ID/g | In vivo biodistribution, Lg. Int ([4]; 1 h): 2.55 ± 0.21 %ID/g | In vivo biodistribution, Liver ([4]; 1 h): 4.17 ± 0.34 %ID/g | In vivo biodistribution, Muscle ([4]; 1 h): 0.53 ± 0.06 %ID/g | In vivo biodistribution, Pancreas ([4]; 1 h): 1.49 ± 0.06 %ID/g | In vivo biodistribution, Sm. lnt ([4]; 1 h): 15.48 ± 3.35 %ID/g | In vivo biodistribution, Spleen ([4]; 1 h): 1.30 ± 0.17 %ID/g | In vivo biodistribution, Stomach ([4]; 1 h): 11.69 ± 10.10 %ID/g | In vivo biodistribution, Adrenals ([4]; 4 h): 0.86 ± 0.43 %ID/g | In vivo biodistribution, Blood ([4]; 4 h): 1.50 ± 0.29 %ID/g | In vivo biodistribution, Kidney ([4]; 4 h): 6.54 ± 0.23 %ID/g | In vivo biodistribution, Lg. Int ([4]; 4 h): 22.09 ± 4.99 %ID/g | In vivo biodistribution, Liver ([4]; 4 h): 1.58 ± 0.06 %ID/g | In vivo biodistribution, Muscle ([4]; 4 h): 0.25 ± 0.06 %ID/g | In vivo biodistribution, Pancreas ([4]; 4 h): 0.55 ± 0.04 %ID/g | In vivo biodistribution, Sm. lnt ([4]; 4 h): 2.02 ± 0.67 %ID/g | In vivo biodistribution, Spleen ([4]; 4 h): 0.55 ± 0.13 %ID/g | In vivo biodistribution, Stomach ([4]; 4 h): 7.54 ± 4.16 %ID/g | In vivo biodistribution, Adrenals ([4]; 24 h): 0.12 ± 0.03 %ID/g | In vivo biodistribution, Blood ([4]; 24 h): 0.15 ± 0.02 %ID/g | In vivo biodistribution, Kidney ([4]; 24 h): 2.04 ± 0.37 %ID/g | In vivo biodistribution, Lg. Int ([4]; 24 h): 3.08 ± 1.60 %ID/g | In vivo biodistribution, Liver ([4]; 24 h): 0.39 ± 0.03 %ID/g | In vivo biodistribution, Muscle ([4]; 24 h): 0.05 ± 0.02 %ID/g | In vivo biodistribution, Pancreas ([4]; 24 h): 0.07 ± 0.01 %ID/g | In vivo biodistribution, Sm. lnt ([4]; 24 h): 0.68 ± 0.20 %ID/g | In vivo biodistribution, Spleen ([4]; 24 h): 0.08 ± 0.01 %ID/g | In vivo biodistribution, Stomach ([4]; 24 h): 1.26 ± 0.49 %ID/g | uptake in the various tissues and organs relative to TATE and 99mTc-2 ([4]; in vivo): two to four times higher
